Reference: ChEMBL document CHEMBL4513216, “Probing the Open Global Health Chemical Diversity Library for Multistage-Active Starting Points for Next-Generation Antimalarials” (ACS Infect Dis, 2020)

Assay: Toxicity liver stage against HepG2, at 10uM
Assay type: cell-based
Parameters: test concentration 10 uM, cell line HepG2-A16-CD81EGFP
Details: human, HepG2-A16-CD81EGFP cells; read-out: INHIBITION
Procedure, shortened: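 Uninfected HepG2-A16-CD81EGFP cells, 3 × 10^3 per well, 1536-well, plated on prespotted compound at 10 μM final, parasite-free screening media added to match infected plates; puromycin 10 μM positive, DMSO 0.5% negative; run in parallel with 48 h PbLuc assay at 37 °C, 5% CO2; viability by CellTiter-Glo luminescence, normalized to controls.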

Compound	cytotoxicity at 10 µM [%]
Cc1cccnc1NC(=O)CSc1ccc2c(c1)OCCO2	-1.66
CCc1cnc(N2C[C@@H]3[C@@H](C(=O)NC(C)C)CCS(=O)(=O)[C@@H]3C2)nc1	-146
O=C(c1cccnc1)N1CCOCC2(CCN(c3ncccn3)C2)C1 (configuration not stated)	8.88
Cn1cc(C2CC(=O)NC23CCN(C(=O)C2CC=CC2)CC3)cn1 (configuration not stated)	8.13
O=C(c1ccccn1)N1CCc2ncnc(N3CCOCC3)c2CC1	0.661
CCCS(=O)(=O)N1CCc2onc(CNc3ncccn3)c2C1	-2.25
Cc1ccc(-n2ccc3nc(N4CCCC4)ncc3c2=O)cc1C	7.51
CNc1ncccc1CN1CCN(C(C)=O)CC(C(N)=O)C1 (configuration not stated)	2.31
Cc1cccnc1C(=O)N1CCCC(Cc2cncc3ccccc23)C1 (configuration not stated)	-18
Cc1cc(CCC2CN(Cc3ccccc3C(=O)O)CCO2)ncn1 (configuration not stated)	-19.9
NC(=O)c1ccc(=O)n(Cc2cc(Br)ccc2Cl)n1	4.71
N#Cc1cccc(OC2CCN(C(=O)c3cncc(O)c3)CC2)c1	7.28
Cc1noc(CNC(=O)NCCOc2ccc(Cl)cc2)n1	1.92
CC(C)(CNC(=O)c1ccco1)NC(=O)OC(C)(C)C	-2.43
CC(C)(CNC(=O)c1ccc(Cl)o1)NC(=O)OC(C)(C)C	-2.25
Cn1cc(N2CCN(c3ccc(C#N)cc3Br)CC2=O)cn1	-5.48
O=C(NCC1(O)CCSCC1)c1nccc2ccccc12	4.59
Cc1ccc(C(=O)NC2CCCN(c3ncccn3)C2)cn1 (configuration not stated)	-7.08
CC(C)N(C)C(=O)COc1ccc(-c2noc(C3CCCO3)n2)cc1 (configuration not stated)	4.24
CCc1nc(CN2CCCC(NCCn3cncn3)C2)no1 (configuration not stated)	-7.24
OC(CN1CCN(CC2CC2)CC1)c1ccc(Br)cc1 (configuration not stated)	-8.69

Compound	cytotoxicity at 10 µM [%]
COCCn1ccc(NCc2sccc2C)n1	5.6
CCN(CC)c1ccc(NC(=O)NC(C)Cn2cccn2)cn1 (configuration not stated)	1.35
Cc1nnc2n1CCN(Cc1csc(-c3cnn(C)c3)n1)C2	-3.5
Cc1c(C(=O)NCCN2C(=O)CCC2=O)sc2ccc(F)cc12	2.11
CN(C)c1ccc(NC(=O)c2ccnn2C)nc1	15.1
CC(=O)N1CCCN(CCn2nc3ccccn3c2=O)CC1	-137
CCN(C)c1ccc(CNC(=O)c2cc(C(N)=O)cs2)cc1F	6.36
O=c1[nH]nc(CNc2cncc(Br)c2)[nH]1	-1.23
CCC(NCc1ccccc1Cl)c1ccccc1OCC(=O)NC (configuration not stated)	13.3
Cc1cc(C)n(CC(=O)NC2CCCCNC2=O)n1 (configuration not stated)	-14.7
Cc1ccc(CN(C)C)cc1NC(=O)C1CC=CC1	-8
CS(=O)(=O)NCCNC(=O)Cc1ccc(Br)s1	-7.21
CC(C)c1noc(-c2ccc(N(C)C3CCOCC3)nc2)n1	-17.6
CN(Cc1cc[nH]n1)C(=O)C1CC(=O)N(Cc2ccncc2)C1 (configuration not stated)	1.59
COc1ccccc1Oc1ncccc1CNC(=O)[C@H](C)O	-2.64
Cc1occc1C(=O)N1CCCC1c1ccc(C(=O)N2CCOCC2)s1 (configuration not stated)	-143
CCC(NC(=O)c1cnc(N(C)C)nc1C)c1ccncc1 (configuration not stated)	-2.9
O=C(CCC1CCN(C(=O)c2cnco2)CC1)NCc1cccc(Cl)c1	-8.48
Cn1ncc2c(N3CC(N4CCCCC4)C3)nc(C3CCCC3)nc21	-5.07
Cn1cc(CN(C(=O)c2ccc3ncsc3c2)C2CC2)cn1	3.11
CCN(CCc1nc2cc(C)ccc2[nH]1)C(=O)COC	-5.89

Compound	cytotoxicity at 10 µM [%]
CC(C)(O)C1CCCN(C(=O)Nc2nc(-c3ccccc3)ns2)C1 (configuration not stated)	-137
CC(C)C1CN(Cc2c[nH]cn2)CCCN1CC1CC1 (configuration not stated)	0.127
CCCc1nnc(N(C)CC2CCN(CC(C)C)C2)o1 (configuration not stated)	-1.41
CCc1ncc(C(=O)N(C)CC2Cc3ccccc3O2)cn1 (configuration not stated)	-0.734
Cc1cc(C)cc(S(=O)(=O)NCC2CNCCOC2)c1 (configuration not stated)	-1.86
CN(CC1(CO)CCCC1)C(=O)c1cc(COc2ccccc2F)[nH]n1	6.2
O=C(NCc1nc[nH]n1)c1cc(COc2ccccc2F)[nH]n1	-3.58
COc1ccc(C(=O)N2CCN(CCO)CC2)c(F)c1	-3.79
CCN(CC)S(=O)(=O)c1cccc(C(=O)N(C)Cc2ccsc2)c1	-6.8
CN(Cc1ccsc1)C(=O)c1ccc(S(=O)(=O)NC(C)(C)C)cc1	-8.01
CN1CCCC1CNC(=O)CCCOc1ccc(Br)cc1 (configuration not stated)	-7.69
Cc1nc(C2CCCN2Cc2ccon2)no1 (configuration not stated)	-18
COc1ccccc1OCCC(=O)N1CCCCC1c1nccs1 (configuration not stated)	-15.7
CN(C)c1cc(CNC(=O)Nc2cccnc2N2CCCC2)ccn1	-20.5
Cc1nn(C)c(N(C)C)c1CNC(C)COc1ccc(F)cc1 (configuration not stated)	-4.38
CCn1cc(NC(=O)NCc2ccc(CO)c(F)c2)cn1	8.69
COc1c(CNC2CCc3ccccc32)c(C)nn1C (configuration not stated)	7.08
COc1cccc(CN2CCCCC2Cn2nc(C)nc2C)c1 (configuration not stated)	-11.5
Cc1cnn(CC2CN(Cc3nc4ccccc4o3)CCO2)c1 (configuration not stated)	-3.49
Cc1ccc(C(O)CN2CCN(Cc3nccn3C)CC2)cc1C (configuration not stated)	-37
CCc1nc(C2CCCN(C(=O)c3ccncc3)C2)no1 (configuration not stated)	-13

Compound	cytotoxicity at 10 µM [%]
CCn1cnnc1CNC(=O)N1CCN(Cc2ccsc2)CC1	-15.4
CCn1cc(CN2CCCN(C(=O)c3ccco3)CC2)cn1	-11.3
COc1ccc2c(c1)CN(c1cc(N3CCCC3CO)ncn1)CC2 (configuration not stated)	-4.16
CCOc1ccc(CC(CNC(=O)c2ccc(C)o2)C(N)=O)cc1 (configuration not stated)	3.58
Cc1nc(CN2CCN(C(=O)c3c(C)noc3C)CC2)cs1	-23.2
Cc1ccc(C(=O)NCCNc2ncccc2C#N)c(=O)[nH]1	-7.44
Cc1ccc(CN2C[C@H](OCC3CCOCC3)[C@H]3COC[C@H]32)o1	-4.58
c1cncc(OC[C@@]23CCO[C@@H]2CCN(Cc2cccs2)C3)c1	14.6
O=C(CN1CC(c2nc(-c3ccco3)no2)C1)NCCc1ccccc1	-9.54
CCN(CC)[C@@H]1CN(C(=O)c2ccnnc2)[C@@H]2CCCO[C@H]12	-146
Cc1cnc(N2C[C@@H]3CCN(CC(=O)N(C)C)C(=O)[C@H]3C2)nc1	-19
CO[C@@H]1CCN(Cc2cccc(C)n2)[C@@H]2CN(Cc3ccncc3)C[C@@H]21	0.951
c1cncc(COCC2CN(Cc3cccnc3)Cc3ccnn3C2)c1 (configuration not stated)	-136
O=S(=O)(C1CC1)N1CC[C@H]2OCC[C@@]2(COc2ncccc2F)C1	-150
CC(=O)N1[C@H](CN(C)C)C[C@@H]2CN(C(=O)Cc3cccs3)CC[C@@H]21	-0.155
CCCS(=O)(=O)N1C[C@@H]2CN(Cc3ccoc3)CCO[C@@H]2C1	-117
CCc1c(C(=O)N2C[C@@H]3CC[C@H]2CN(c2cnccn2)C3)csc1C	13.3
CN1[C@@H]2CC[C@H]1CN(C(=O)c1nnc3n1CCCCC3)CC2	-5.43
O=C1CCC2(CCN(Cc3cscn3)CC2)CN1C1CCC(O)CC1 (configuration not stated)	-4.33
